# Screens (PubChem)
# APJ antagonist – APJ receptor antagonism. P35414. CHO-K1 APJ beta-arrestin complementation, luminescence. inhibition, % at 20 µM. 0.32% of 330,000 active. AID 2521;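 active = inhibition above about 40% at 20 µM, limit read from the data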;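 note: cells challenged with 10 nM apelin-13 agonist together with compound; plate controls were apelin-13 plus DMSO wells for no effect and DMSO wells lacking apelin-13 for full effect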
# EBI2 antag – blocks human EBI2 receptor beta-arrestin signaling; P32249; EBI2 beta-arrestin recruitment, luminescence, 7a,25-OHC stimulated; inhibition, % at 5 µM; 0.81% of 360,000 active; AID 651636; in the data active = inhibition above about 38%;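 note: enzyme fragment complementation signal reports receptor beta-arrestin coupling in cells; 0% = agonist plus DMSO wells and 100% = wells without agonist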
# CCR6 antag – blocks CCL20-driven beta-arrestin recruitment at human CCR6; AID 493098; CHO-K1 CCR6 PathHunter beta-arrestin, luminescence, CCL20-stimulated; 0.49% of 340,000 active; inhibition, % at 20 µM; P51684;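 active = compounds whose inhibition of the agonist-driven luminescence signal at 20 µM reaches about 50%, limit read from the data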;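 note: cells stimulated with CCL20 at 14 nM final; plate controls were DMSO with CCL20 for no effect and DMSO without agonist for full effect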
# APJ agonist – agonists of human APJ apelin receptor | CHO-K1 APJ PathHunter beta-arrestin, luminescence; 0% DMSO wells, 100% apelin | P35414 | activation, % at 20 µM | 0.11% of 330,000 active | AID 2520;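 active = activation more than six SD over the plate average, tested at 20 µM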;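 note: 0% = DMSO alone and 100% = apelin-13 at 10 nM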
#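 Incubation: overnight seeding, 90 min compound at 25 °C, 1 h detection; test system: PathHunter CHO-K1 APJ (AGTRL-1) beta-arrestin reporter cells; amount: 1000 cells/well; doses: one dose, 20 µM compound, 1% DMSO; measured by: beta-gal luminescence; measure: agonist-driven arrestin binding to APJ; benchmarks: negative DMSO alone, positive Apelin-13 at 10 nM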
# CXCR6 inh – CXCR6 (human) receptor inhibition; CHO-K1 PathHunter CXCR6 beta-arrestin, luminescence; inhibition, % at 20 µM; 0.36% of 360,000 active; O00574; in the data active = inhibition above about 34%, passing the limit was not always enough;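 note: antagonist mode with CXCL16 agonist at 10 nM final; 0% = 10 nM CXCL16 with DMSO and 100% = unstimulated wells without agonist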
# Target sequence (O00574 whole entry, looked up): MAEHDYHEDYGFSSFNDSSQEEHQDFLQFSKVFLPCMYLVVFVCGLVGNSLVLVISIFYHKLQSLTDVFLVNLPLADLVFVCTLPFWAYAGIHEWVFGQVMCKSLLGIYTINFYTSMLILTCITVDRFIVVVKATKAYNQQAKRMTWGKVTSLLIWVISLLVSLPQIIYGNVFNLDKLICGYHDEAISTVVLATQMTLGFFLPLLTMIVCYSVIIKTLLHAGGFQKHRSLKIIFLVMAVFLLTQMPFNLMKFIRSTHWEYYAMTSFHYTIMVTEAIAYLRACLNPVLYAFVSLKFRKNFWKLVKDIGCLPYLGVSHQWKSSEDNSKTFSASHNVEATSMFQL
# APJ antag confirm – APJ receptor antagonism confirmation; shares compounds with APJ antagonist; APJ beta-arrestin recruitment, luminescence, antagonist mode; inhibition, % at 20 µM; 66% of 950 active; in the data active = inhibition above about 50%
# * marks the source's active call; other numbers are inactive results; / = not tested or not shown. Compounds with a hit are over-represented: about 1.5% of the library has one in this group of screens.
SMILES,APJ antagonist,EBI2 antag,CCR6 antag,APJ agonist,CXCR6 inh,APJ antag confirm
COc1ccc(C(O)c2nc(-c3cccc4cccnc34)cs2)cc1 (configuration not stated),/,-7,/,/,1,/
COc1ccc2cc(C)c3nnc(SCc4cccnc4)n3c2c1,40*,-3,29,-5,3,44
NS(=O)(=O)c1ccc(N=Nc2ccc(O)c3ncccc23)cc1,49*,4,64*,-10,48*,87*
CN(C)CC(=O)c1ccc(-c2ccccc2)cc1,46*,0,30,-11,9,73*
Nc1c(N2CCN(c3ccccc3)CC2)c2ccccc2oc1=O,46*,12,60*,-9,30,57*
O=C1NC[C@H](CCCCN2C[C@H](Cc3ccc(O)cc3)N(CCc3ccc(O)cc3)C(=O)C2=O)N(CC2CCCCC2)C1=O,/,-1,/,/,-5,/
COc1cc(N=Nc2ccccc2C(=O)O)ccc1O,9,-11,23,-5,17,/
COc1cccc(/C=N/Nc2ccc([N+](=O)[O-])cc2)c1O,15,15,35,-3,12,/
COc1ccc(C(NC(=O)C2CCN(Cc3ccc(Oc4ccccc4)cc3)CC2)c2ccccn2)cc1 (configuration not stated),/,11,/,/,17,/
CC(C)Oc1cccc(C(=O)NC(=S)Nc2cccnc2)c1,42*,-1,38,-5,21,50*
COCCNC(=O)C1(C)CCN(C(=O)c2sc(-c3ccccc3)nc2C)C1 (configuration not stated),/,-7,/,/,6,/
O=C(NC1CCCC1)C1C(c2ccc(C(F)(F)F)cc2)=Nc2ccccc2N1C(=O)c1ccccc1 (configuration not stated),/,5,/,/,/,/
Cc1cc(C(=O)NNc2ccc(C)c(C)c2)no1,42*,3,22,-12,17,114*
COc1ccccc1Oc1cc(-n2nc(C)cc2C)ncn1,54*,3,-3,-1,0,9
COc1cc(/C=C2/C(=O)N(c3cccc(Br)c3)N=C2C)cc(OC)c1O,54*,28,72*,-10,59*,82*
O=C(Nc1cccc(OC(F)(F)F)c1)C1Cc2c(-c3ccccc3Oc3ccccc3)ccnc2O1 (configuration not stated),/,-3,/,/,6,/
COc1ccc(NC(=S)NNc2ccc(S(=O)(=O)Nc3ccccc3C(=O)O)cc2[N+](=O)[O-])cc1,56*,21,68*,-11,43*,100*
c1ccc(Cn2cnc3ccccc32)cc1,-22,-4,-10,-5,-1,/
CCN1C(=O)/C(=C2\C=Cc3ccccc3N2CC)SC1=S,43*,25,84*,-6,57*,100*
CCOC(=O)C1=C2NC(=O)c3ccccc3N2C(=O)C1,53*,10,69*,-2,16,134*
O=C(CSc1ncnc2c1cnn2-c1ccccc1)Nc1ccccc1,54*,-1,11,2,0,27
COc1cccc(NC(=O)c2cc3c(=O)n4ccccc4nc3n(CC(C)C)c2=N)c1,41*,13,27,-1,5,17
CC(=O)N(C(C)=O)c1ccc(Oc2ccc(Oc3ccc(N(C(C)=O)C(C)=O)cc3)cc2)cc1,/,-5,/,/,-5,/
COc1ccccc1CN1C(=NC(=O)CCC2CCCC2)SC2CS(=O)(=O)CC21 (configuration not stated),47*,-5,8,-2,-7,2
CC(=O)c1cccc(NC(=O)C2Cc3c(-c4ccc(Cl)cc4)ccnc3O2)c1 (configuration not stated),/,8,/,/,-16,/
SMILES,APJ antagonist,EBI2 antag,CCR6 antag,APJ agonist,CXCR6 inh,APJ antag confirm
COc1cc(/C=C2\SC(=S)N(C(Cc3ccccc3)C(=O)O)C2=O)ccc1O (configuration not stated),48*,-7,30,-7,26,82*
C[C@@H]1CN([C@H](C)CO)C(=O)c2c(c3ccccc3n2C)-c2ccccc2CO[C@H]1CN(C)S(=O)(=O)c1cn(C)cn1,/,-3,/,/,6,/
COc1c(O)c(O)c2oc(-c3ccccc3)cc(=O)c2c1OC,-139,-5,1,-1,-6,/
Nc1ccc(-c2c3ccc(=O)cc-3oc3cc(O)ccc23)cc1C(=O)O,41*,4,42,-5,32,42
C[C@H]1CN([C@@H](C)CO)C(=O)c2cc(Br)cnc2O[C@@H]1CN(C)S(=O)(=O)c1ccccc1,/,-5,/,/,9,/
OCCc1ccc(NCCc2cccs2)cc1,/,4,/,/,-2,/
Cc1ccc(NNC(=O)c2c(C)noc2C)cc1Cl,56*,19,14,-13,4,70*
COc1ccc(NC(=O)C2CCC(CNS(=O)(=O)c3cccs3)CC2)cc1OC (configuration not stated),8,18,10,1,0,/
CCOc1cc2[nH]c(=S)n(CCCN(CC)CC)c(=O)c2cc1OCC,3,4,11,3,2,/
O=C1Nc2ccc(F)cc2C12Nc1ccccc1-c1nnc(SCc3ccccc3Cl)nc1O2 (configuration not stated),53*,19,40,-4,22,75*
COc1ccc(/C=C2/C(=O)N(c3ccccc3)N=C2C)cc1OC,47*,8,16,0,7,7
CCOC(=O)c1cc(-c2cc(OC)c(OC)c(OC)c2)nc2c1c(=O)[nH]c(=O)n2Cc1ccccc1,55*,29,35,-6,28,40
Cc1cccc(C(=O)Nc2ccc(C(=O)/C=C/c3ccncc3)cc2)c1,41*,41,41,2,59*,77*
S=C(Nc1ccccc1)Nc1ccccn1,/,-2,/,/,5,/
CSc1ncccc1C(=O)N1CCC(C)(C(=O)O)C1 (configuration not stated),/,-5,/,/,3,/
Nc1ccccc1N=Nc1ccccc1N,25,3,26,-3,16,/
COc1ccc(N=C2C(=O)Nc3ccc(C)c(Br)c32)cc1,89*,32,105*,-19,82*,159*
CCCCCCCCCCCCCCCC[N+](C)(C)CCN(Cc1ccc(OC)cc1)c1ncccn1,51*,-5,65*,-14,5,42
COc1ccc(NC(=O)C2Cc3c(-c4cccc(F)c4)ccnc3O2)cn1 (configuration not stated),/,-5,/,/,-4,/
O=C(NN1C(=O)/C(=C/c2ccc(O)c([N+](=O)[O-])c2)SC1=S)c1ccccc1Cl,47*,15,54*,-10,39*,69*
